In ChEMBL document CHEMBL4406820, “Novel reverse thia-analogs of fosmidomycin: Synthesis and antiplasmodial activity” (Eur J Med Chem, 2019):

Key:
Klebsiella pneumoniae [1] = assay: Antimicrobial activity against Klebsiella pneumoniae ATCC 13883 incubated for 18 hrs by microbroth dilution assay; format: functional; settings: ATCC 13883, 18 h
[2] = test system: Mycobacterium tuberculosis; assay: Antimycobacterial activity against Mycobacterium tuberculosis H37Rv incubated for 5 days by resazurin dye based assay; format: functional; settings: 120 h
[3] = Selectivity index, ratio of IC50 for human HeLa cells to IC50 for Plasmodium falciparum 3D7; format: toxicity; settings: read-out: Ratio IC50
Method in brief: (§1)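 Cytotoxicity on HeLa monolayers quantified spectrophotometrically, given as the mean of two independent double determinations. SI is HeLa IC50 divided by the P. falciparum 3D7 IC50.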

Escherichia coli [4] = assay: Antimicrobial activity against Escherichia coli ATCC 25922 incubated for 18 hrs by microbroth dilution assay; format: functional; settings: ATCC 25922, 18 h
Acinetobacter baumannii [5] = assay: Antimicrobial activity against Acinetobacter baumannii ATCC BAA747 incubated for 18 hrs by microbroth dilution assay; format: functional; settings: ATCC BAA747, 18 h
[6] = biological target: T1, 1-deoxy-D-xylulose 5-phosphate reductoisomerase, apicoplastic (Plasmodium falciparum (isolate 3D7), UniProt Q8IKG4); assay: Inhibition of recombinant Plasmodium falciparum IspC expressed in Escherichia coli using 1-deoxy-D-xylulose 5-phosphate as substrate by photometric assay
T1 sequence (Q8IKG4 whole entry): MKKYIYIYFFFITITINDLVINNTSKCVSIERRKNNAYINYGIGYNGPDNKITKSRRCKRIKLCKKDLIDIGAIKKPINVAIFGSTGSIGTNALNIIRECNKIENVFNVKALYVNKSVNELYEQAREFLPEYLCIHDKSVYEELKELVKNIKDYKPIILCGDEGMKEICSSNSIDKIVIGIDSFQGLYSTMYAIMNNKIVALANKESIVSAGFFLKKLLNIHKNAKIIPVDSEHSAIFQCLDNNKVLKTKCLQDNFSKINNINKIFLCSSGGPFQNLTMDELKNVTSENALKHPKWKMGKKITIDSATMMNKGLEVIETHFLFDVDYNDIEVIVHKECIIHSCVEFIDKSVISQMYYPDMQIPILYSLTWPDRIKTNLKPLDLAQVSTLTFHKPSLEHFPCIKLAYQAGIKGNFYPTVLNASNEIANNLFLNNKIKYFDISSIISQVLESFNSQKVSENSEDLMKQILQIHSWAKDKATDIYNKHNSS
Method in brief: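 P. falciparum IspC expressed in E. coli. Reaction mix: 100 mM Tris-HCl pH 7.6, 5 mM MnCl2, 5 mM DTT, 0.5 mM NADPH, 0.02 U enzyme. Inhibitor tested as a 1:3 series from 200 to 0.003 µM. Started with 0.5 mM DXP; read at 340 nm, room temperature. IC50 calculated from at least eight data points; generally two to three independent determinations.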

[7] = biological target: T2, 1-deoxy-D-xylulose 5-phosphate reductoisomerase (Mycobacterium tuberculosis, UniProt P9WNS1); assay: Inhibition of recombinant Mycobacterium tuberculosis IspC expressed in Escherichia coli M15 using 1-deoxy-D-xylulose 5-phosphate as substrate by photometric assay
T2 sequence (P9WNS1 whole entry): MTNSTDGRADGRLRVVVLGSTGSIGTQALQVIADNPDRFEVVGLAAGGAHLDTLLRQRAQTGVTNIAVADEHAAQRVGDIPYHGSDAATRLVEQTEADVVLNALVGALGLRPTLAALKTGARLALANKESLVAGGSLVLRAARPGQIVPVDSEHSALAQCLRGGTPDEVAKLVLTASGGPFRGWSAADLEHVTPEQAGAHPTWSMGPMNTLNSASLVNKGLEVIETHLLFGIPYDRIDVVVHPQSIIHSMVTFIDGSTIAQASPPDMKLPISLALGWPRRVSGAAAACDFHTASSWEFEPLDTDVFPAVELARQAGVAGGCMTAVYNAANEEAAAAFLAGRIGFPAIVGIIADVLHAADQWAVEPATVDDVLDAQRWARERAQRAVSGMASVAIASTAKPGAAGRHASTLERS

Acinetobacter baumannii [8] = assay: Antimicrobial activity against Acinetobacter baumannii ATCC BAA 1605 incubated for 18 hrs by microbroth dilution assay; format: functional; settings: ATCC BAA 1605, 18 h
[9] = biological target: T3, 1-deoxy-D-xylulose 5-phosphate reductoisomerase (Escherichia coli, UniProt W8T2T2); assay: Inhibition of recombinant Escherichia coli IspC expressed in Escherichia coli M15 using 1-deoxy-D-xylulose 5-phosphate as substrate by photometric assay
T3 sequence (W8T2T2 whole entry): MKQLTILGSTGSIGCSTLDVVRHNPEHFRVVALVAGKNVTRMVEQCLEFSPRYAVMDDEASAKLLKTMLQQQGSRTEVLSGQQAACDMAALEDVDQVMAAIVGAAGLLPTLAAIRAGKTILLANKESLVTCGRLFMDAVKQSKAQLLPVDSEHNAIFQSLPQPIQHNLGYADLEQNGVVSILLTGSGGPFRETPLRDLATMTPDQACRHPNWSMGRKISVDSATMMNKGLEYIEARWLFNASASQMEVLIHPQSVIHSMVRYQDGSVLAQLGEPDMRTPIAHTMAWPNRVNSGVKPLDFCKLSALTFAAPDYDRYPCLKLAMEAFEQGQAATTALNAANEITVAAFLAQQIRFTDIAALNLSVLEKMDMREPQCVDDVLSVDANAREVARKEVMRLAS
Method in brief: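 E. coli IspC, His-tagged, expressed in E. coli M15 pREP4 (IPTG 1 mM, 36 h at 20 °C) and purified by Ni2+-chelate chromatography to about 95% purity. Reaction mix: 100 mM Tris-HCl pH 7.6, 5 mM MnCl2, 5 mM DTT, 0.5 mM NADPH, 0.02 U enzyme. Inhibitor tested as a 1:3 series from 200 to 0.003 µM. Started with 0.5 mM DXP; NADPH consumption read at 340 nm, room temperature. IC50 fitted from at least eight points.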

Escherichia coli [10] = assay: Antimicrobial activity against Escherichia coli ATCC BAA 2469 incubated for 18 hrs by microbroth dilution assay; format: functional; settings: ATCC BAA 2469, 18 h
HeLa = assay: Cytotoxicity against human HeLa cells assessed as reduction in cell viability incubated for 24 hrs by neutral red assay; format: cell-based; method in brief: as §1
Pseudomonas aeruginosa = assay: Antimicrobial activity against Pseudomonas aeruginosa ATCC 27853 incubated for 18 hrs by microbroth dilution assay; format: functional; settings: ATCC 27853, 18 h
Plasmodium falciparum [11] = assay: Antimalarial activity against asexual blood stages of Plasmodium falciparum 3D7 infected in human erythrocytes incubated for 3 days by ELISA; format: functional, organism-based; settings: 3D7, 72 h
Method in brief: (§2)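 Asexual blood-stage P. falciparum cultured in human erythrocytes; growth measured by HRP2 double-site sandwich ELISA. IC50 values are the mean of two independent double determinations.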

Klebsiella pneumoniae [12] = assay: Antimicrobial activity against Klebsiella pneumoniae ATCC 700603 incubated for 18 hrs by microbroth dilution assay; format: functional; settings: ATCC 700603, 18 h
Plasmodium falciparum [13] = assay: Antimalarial activity against asexual blood stages of Plasmodium falciparum Dd2 infected in human erythrocytes incubated for 3 days by ELISA; format: functional, organism-based; settings: Dd2, 72 h; method in brief: as §2

Row | Compound | MIC (Klebsiella pneumoniae [1]) [µM] | MIC [2] [µM] | selectivity ratio [3] | MIC (Escherichia coli [4]) [µM] | MIC (Acinetobacter baumannii [5]) [µM] | IC50 [6] [nM] | IC50 [7] [µM] | MIC (Acinetobacter baumannii [8]) [µM] | IC50 [9] [µM] | MIC (Escherichia coli [10]) [µM] | IC50 (HeLa) [mM] | MIC (Pseudomonas aeruginosa) [µM] | IC50 (Plasmodium falciparum [11]) [µM] | MIC (Klebsiella pneumoniae [12]) [µM] | IC50 (Plasmodium falciparum [13]) [nM]
1 | Cc1ccc(C(SCC(=O)NO)P(=O)(O)O)cc1 (racemic) | > 100 | > 100 | > 150 | > 100 | > 100 | 32 | 8.2 | > 100 | 0.29 | > 100 | > 1 | > 100 | 6.5 | > 100 | 8000
2 | CN(O)C(=O)CSC(c1cccc2ccccc12)P(=O)(O)O (racemic) | > 100 | > 100 |  | > 100 | > 100 |  |  | > 100 |  | > 100 |  | > 100 |  | > 100 | 
3 | COc1cc(OC)cc(C(SCC(=O)N(C)O)P(=O)(O)O)c1 (racemic) | > 100 | > 100 | > 6400 | > 100 | > 100 | 20 | 4.4 | > 100 | 0.16 | > 100 | > 1 | > 100 | 0.16 | > 100 | 180
4 | Cc1ccc(C(P(=O)(O)O)S(=O)(=O)CC(=O)N(C)O)cc1 (stereo not drawn) | > 100 | > 100 |  | > 100 | > 100 | 8500 | 143 | > 100 | 36 | > 100 | > 0.05 | > 100 | > 100 | > 100 | 
5 | O=CN(O)CCCP(=O)(O)O [FOSMIDOMYCIN SODIUM] |  |  |  |  |  |  |  |  | 0.22 |  |  |  |  |  | 
6 | CN(O)C(=O)CS(=O)(=O)C(c1ccccc1)P(=O)(O)O (stereo not drawn) |  |  |  |  |  | 7600 | 115 |  | 36 |  |  |  | > 100 |  | 
7 | O=C(CSC(c1cc(F)cc(F)c1)P(=O)(O)O)NO (racemic) | > 100 | > 100 | > 810 | > 100 | > 100 | 11 | 0.32 | > 100 | 0.013 | > 100 | > 1 | > 100 | 1.2 | > 100 | 870
8 | Cc1ccc(C(SCC(=O)N(C)O)P(=O)(O)O)cc1 (racemic) | > 100 | > 100 |  | > 100 | > 100 |  |  | > 100 |  | > 100 |  | > 100 |  | > 100 | 
9 | CN(O)C(=O)CSC(c1cc(F)cc(F)c1)P(=O)(O)O (racemic) | > 100 | > 100 | > 6700 | > 100 | > 100 | 13 | 0.11 | > 100 | 0.018 | > 100 | > 1 | > 100 | 0.15 | > 100 | 130
10 | CN(O)C(=O)CSC(c1ccc(Cl)c(Cl)c1)P(=O)(O)O (racemic) | > 100 | > 100 |  | > 100 | > 100 |  |  | > 100 |  | > 100 |  | > 100 |  | > 100 | 
11 | COc1cc(OC)cc(C(P(=O)(O)O)S(=O)(=O)CC(=O)N(C)O)c1 (stereo not drawn) |  |  |  |  |  | 3700 | > 1000 |  | 80 |  | > 1 |  | > 100 |  | 
12 | COc1cc(OC)cc(C(SCC(=O)NO)P(=O)(O)O)c1 (racemic) | > 100 | > 100 | > 3000 | > 100 | > 100 | 24 | 44 | > 100 | 0.68 | > 100 | > 1 | > 100 | 0.33 | > 100 | 270
13 | COc1cc(OC)cc(C(P(=O)(O)O)S(=O)(=O)CC(=O)NO)c1 (stereo not drawn) | > 100 | > 100 |  | > 100 | > 100 | 220 | 194 | > 100 | 4.5 | > 100 | > 0.5 | > 100 | 2.7 | > 100 | 
14 | CN(O)C(=O)CS(=O)(=O)C(c1cc(F)cc(F)c1)P(=O)(O)O (stereo not drawn) | > 100 | > 100 |  | > 100 | > 100 | 5500 | 44 | > 100 | 4.3 | > 100 | > 1 | > 100 | 19 | > 100 | 
15 | Cc1ccc(C(P(=O)(O)O)S(=O)(=O)CC(=O)NO)cc1 (stereo not drawn) |  |  |  |  |  | 65000 | > 1000 |  | 64 |  |  |  | > 100 |  | 
16 | CN(O)C(=O)CS(=O)(=O)C(c1cccc2ccccc12)P(=O)(O)O (stereo not drawn) | > 100 | > 100 |  | > 100 | > 100 | 823000 | 621 | > 100 | 15 | > 100 | > 1 | > 100 | > 100 | > 100 | 
17 | CN(O)C(=O)CS(=O)(=O)C(c1ccc(Cl)c(Cl)c1)P(=O)(O)O (stereo not drawn) | > 100 | > 100 |  | > 100 | > 100 | 1000 | 21 | > 100 | 11 | > 100 | > 1 | > 100 | > 100 | > 100 | 
